Hits are enriched below; roughly 3.7% of the tested compounds scored in any of these assays.
Kir21 block: blocks the mouse Kir2.1 inward-rectifier potassium channel. P35561. 0.85% of 310,000 active. AID 1672. B-score at 10 µM. HEK293-Kir2.1, FluxOR thallium flux fluorescence; hits give low values;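 active = fluorescence ratio B-score at or below minus 3 SD of library scores, with starting-brightness B-score within 2 SD, cut at about -4.2 in these data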;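 note: channel flux triggered by added potassium and thallium sulfate stimulus; B-score of peak minus minimum fluorescence over baseline after thallium stimulus; more negative B-score means stronger Kir2.1 block with less thallium influx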
KCNK9 block: human KCNK9 channel inhibition; Q9NPC2; HEK293 KCNK9, FluxOR thallium flux fluorescence; hits give low values; B-score at 10 µM; 1.2% of 310,000 active; AID 488922;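 active = ratio B-score over 3 SD below the library mean, with starting fluorescence within 5 SD of its mean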;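 note: negative B-score means less thallium flux so channel inhibition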
KCNQ1 inh: inhibitors of human KCNQ1 potassium channel | B-score at 10 µM | AID 2642 | CHO-K1 KCNQ1, FluxOR thallium flux fluorescence; hits give high values | 1.3% of 310,000 active;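 active = compounds whose thallium flux B-score, printed positive for inhibition, exceeds three library SD while starting fluorescence stays within three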;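 note: channel opened by potassium depolarization with thallium stimulus after 20 min compound exposure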
Target sequence (P51787 whole entry, looked up): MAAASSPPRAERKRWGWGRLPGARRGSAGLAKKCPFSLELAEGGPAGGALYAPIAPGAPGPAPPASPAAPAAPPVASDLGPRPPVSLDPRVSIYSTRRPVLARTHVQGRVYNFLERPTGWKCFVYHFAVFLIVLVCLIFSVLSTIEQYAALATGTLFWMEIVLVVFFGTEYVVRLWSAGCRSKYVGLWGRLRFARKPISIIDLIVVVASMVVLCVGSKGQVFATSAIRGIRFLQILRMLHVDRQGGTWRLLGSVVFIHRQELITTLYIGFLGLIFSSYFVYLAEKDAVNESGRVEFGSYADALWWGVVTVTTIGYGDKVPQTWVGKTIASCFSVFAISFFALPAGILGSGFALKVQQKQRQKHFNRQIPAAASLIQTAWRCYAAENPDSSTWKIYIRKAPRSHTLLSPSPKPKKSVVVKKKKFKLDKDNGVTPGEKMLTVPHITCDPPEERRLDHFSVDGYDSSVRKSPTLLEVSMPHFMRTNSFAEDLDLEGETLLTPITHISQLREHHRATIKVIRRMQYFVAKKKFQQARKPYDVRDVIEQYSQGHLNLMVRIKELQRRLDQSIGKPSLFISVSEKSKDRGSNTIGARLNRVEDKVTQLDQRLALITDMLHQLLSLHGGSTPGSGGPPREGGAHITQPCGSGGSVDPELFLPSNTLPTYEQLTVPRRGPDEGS
KCNQ1 pot: potentiators or activators of human KCNQ1 potassium channel; CHO-K1 KCNQ1, thallium flux FluxOR fluorescence; hits give high values; B-score at 10 µM; 0.35% of 310,000 active;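 active = fluorescence ratio B-score, a plate-corrected score, at least three library SD, with initial intensity B-score within 5 SD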
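System: Stable KCNQ1 CHO-K1 line | Incubation: 90 min dye loading and 20 min compound exposure, both at room temperature | Measure: Ratio B score | Medium: Assay buffer for compound exposure, DMSO matched across wells | Compound dosing: Single-concentration screen | Probe or stimulus: K+/Tl+ depolarizing stimulus | Measured by: Kinetic FluxOR fluorescence, 10 s baseline plus 110 s post-stimulus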
hERG protect: shields human hERG channel from block by proarrhythmic agents; CHO-hERG, FluxOR thallium flux, dofetilide IC70 present; Q12809; 0.51% of 310,000 active; activation (rescue from dofetilide block), less the hit threshold, % at 10 µM;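 active = activation above the mean of controls blocked by dofetilide plus 5 SD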;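 note: thallium influx through hERG after potassium depolarization seen as dye fluorescence rise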
KCNK3 inh: human KCNK3 channel inhibition, primary screen. CHO-KCNK3 thallium flux, FluxOR fluorescence; hits give low values. B-score at 10 µM. 0.84% of 340,000 active. AID 602410;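 active = B-score under library mean minus 4 SD, starting fluorescence ratio at most library mean plus 5 SD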;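 note: more negative B-score means stronger inhibition of thallium flux through KCNK3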
Active calls of the source: *; i = inactive; x = no result given; ! = not active in a repeat.

SMILES	Kir21 block	KCNK9 block	KCNQ1 inh	KCNQ1 pot	hERG protect	KCNK3 inh
CCOC(=O)/C(=C\c1cccnc1)C(=O)c1cc(C(C)=O)c(Nc2ccccc2)s1	-3.7	i	i	36*	-9	i
O=C(/C=C\c1cn(-c2ccccc2)nc1-c1ccccc1)Nc1nccs1	-1.3	-8*	i	i	-4	i
Cc1ccc(C)c(NC(=O)CN(C)C(=O)c2ccc3c(=O)n4c(nc3c2)CCC4)c1	x	x	x	x	x	i
Cc1ccc(-n2nnnc2C(Cl)c2nnnn2-c2ccc(C)cc2)cc1	-12*	i	i	i	-9	i
O=C(N/N=C/c1ccc(O)cc1O)c1ccc(NC(=O)C2CCCCC2)cc1	0.91	i	i	i	-12	i
Cc1ccc(-c2csc(NC(=O)c3cccc(S(=O)(=O)N4CCN(C)CC4)c3)n2)cc1	0.25	i	i	i	-4	i
COc1cc(NC(=O)c2ccccc2F)c(OC)cc1NC(=O)CN1CCOCC1	-1.3	i	i	i	4.7*	i
O=C(O)c1cc(N2CCCCC2)ccn1	x	x	x	x	x	i
O=C(Nc1ccc(N2CCOCC2)cc1)c1ccc(Br)o1	0.86	i	i	i	-8	i
COc1cc(C)c(S(=O)(=O)N2CCCC2)cc1C(C)C	-4.4*	i	i	i	-11	i
CCCCCn1c(=O)[nH]c2cc(C(=O)NCCc3ccc(OC)c(OC)c3)ccc2c1=O	-1.2	i	i	i	-14	i
C=CCSC1=C(C#N)C(c2ccccc2Cl)C(C(=O)c2cccs2)C(O)(C(F)(F)F)N1 (stereo not drawn)	-1.7	i	10*	i	-12	i
Cc1cccc(NC(=S)N/C(=N/S(=O)(=O)c2ccccc2)c2ccccc2)c1	-1.4	i	i	i	5.2*	i
CCn1c2ccccc2c2cc(Nc3cc(C)nc4ncnn34)ccc21	-7.6*	i	i	i	-23	i
COc1cc(C(=S)N2CCOCC2)ccc1OC(=O)c1ccccc1	-5.1*	i	i	i	-13	i
CC(C)(C)c1ccc(OCc2nc(-c3ccccn3)no2)c(Br)c1	-0.41	-6.8*	i	i	-8	i
O=S(=O)(c1ccccc1Cl)N1CCC(Cc2ccccc2)CC1	-0.25	i	6*	i	-18	i
CCc1cc(-c2nc(N)ncc2-c2csc(C)n2)c(O)cc1OC	-2.7	i	i	i	-8	i
CCCCCC[N+](C)(C)CC/C=C1/c2ccccc2Sc2ccc(Cl)cc21	-3.8	-8*	i	i	-17	i
Cc1cc(C)c(Nc2ncccc2C(=O)O)c(C)c1	-0.01	i	i	i	5.8*	i
Cc1c(N(C)S(=O)(=O)c2cc(C(=O)N3CCCC3)ccc2Cl)c(=O)n(-c2ccccc2)n1C	0.38	i	i	i	-12	i
CC1Cc2ccccc2N1C(=S)NC(=O)C1(C)CC1(Cl)Cl (stereo not drawn)	-1.7	i	i	37*	28*	i
CCOc1cc(CNc2ccc(O)cc2)ccc1OCc1ccc(Cl)cc1Cl	2.2	i	i	i	-2	i
COc1ccc2nc(NC(=O)CN3CCOCC3)sc2c1	-1.2	i	i	i	7.3*	i
O=C(NCC(c1cccs1)N1CCOCC1)C1CCN(S(=O)(=O)c2cccc(C(F)(F)F)c2)CC1 (stereo not drawn)	-0.31	i	i	9*	-6	i
SMILES	Kir21 block	KCNK9 block	KCNQ1 inh	KCNQ1 pot	hERG protect	KCNK3 inh
CN(CCOCCOc1ccc2ccccc2c1)Cc1ccccc1	-7*	i	i	i	-14	i
COc1ccc(C)cc1NC(=S)NNC(=O)c1c(Br)cnn1C	1.7	i	i	i	7.0*	i
COc1ccccc1C(=O)Nc1ccon1	0.01	i	i	i	-7	i
CCN(CC)c1ccc(S(=O)(=O)N2CCOCC2)cc1NC(=O)Cn1nc(C)c([N+](=O)[O-])c1C	x	x	x	x	x	i
CC(OC(=O)Cn1cnc2c1c(=O)n(C)c(=O)n2C)C(=O)Nc1ccc(Cl)cc1 (stereo not drawn)	0.29	i	i	i	-8	i
Cn1c(=O)c(=O)n(C)c2cc(S(=O)(=O)N3CCC(Cc4ccccc4)CC3)ccc21	2	i	i	i	-3	i
O=C(c1ccc(N2CCOCC2)c([N+](=O)[O-])c1)N1CCCCC1	0.7	i	i	i	-9	i
Cc1nc(NC(=O)COC(=O)CCc2ccccc2)c(Cl)cc1Cl	x	x	x	x	x	i
COc1ccc(CCN2CCC(Nc3nc4ccccc4n3Cc3ccc(F)cc3)CC2)cc1	-6.8*	i	i	i	x	i
COc1ccc(/C=N/NC(=O)c2ccccc2)cc1CN1CCN(c2ccc(F)cc2)CC1	-1.2	i	i	i	-6	i
CC(C)C1=NN(C(=O)c2cccnc2)C(O)(C(F)(F)F)C1 (stereo not drawn)	-1.4	i	i	i	-1	i
O=C(Cc1ccc(Cl)cc1)Nc1cccc(-c2nnc(-c3ccco3)o2)c1	-0.35	i	i	i	-1	i
O=C(NCCc1ccc(Cl)cc1Cl)c1cccnc1	1.3	i	i	i	-9	i
COCCC1CCCCN1C(=O)c1cc(COc2ccc(-n3cncn3)cc2)on1 (stereo not drawn)	-0.01	i	i	i	-10	i
COCCn1ccc2c(OCC(=O)Nc3ccccc3OC)cccc2c1=O	2.1	i	i	i	-7	i
CCCCCc1cc(OC)cc2c1C(=O)OC(C)(C)O2	x	x	x	x	x	-11*
COc1ccc(Cc2nc3ccc(C(=O)NC(C)Cc4ncccc4C)cc3o2)cc1OC (stereo not drawn)	-0.86	i	i	i	-15	i
COC(=O)c1cc(=O)n(Cc2ccc(OC)c(OC)c2)c(=Nc2ccc(F)cc2)s1	0.47	i	6*	i	-9	i
CNC(=O)c1ccccc1Nc1ccc(SC(F)F)cc1	1	i	6*	i	-12	i
CNC(=S)Nc1ccc(C)cc1	1.2	i	i	i	-5	i
Fc1cccc2sc(Nc3nnc(-c4ccco4)o3)nc12	0.26	i	i	21*	13*	i
Clc1ccc(N2N=C(c3cccs3)CC2c2ccco2)cc1 (stereo not drawn)	0.27	i	8*	i	-10	i
COc1ccccc1NC(=O)CCSc1ccc(C)cc1	-1.5	i	i	i	-17	i
COc1ccc2c(c1)c(CC(=O)Nc1cc(C)ccc1C)c(C)n2C(=O)c1ccc(Cl)cc1	-0.04	i	i	i	-12	i
CCOC(=O)C[C@H]1c2ccccc2S(=O)(=O)N1Cc1cc(OC)c(OC)c(OC)c1	0.02	i	i	i	-4	i
Cc1ccccc1C(=O)NNC(=O)C(=O)Nc1cccc(Cl)c1C	-0.31	i	i	47*	13*	i
